KCNQ1 inh – inhibitors of human KCNQ1 channel, primary screen, cell-based, thallium flux, high-throughput; CHO-K1 KCNQ1, FluxOR thallium flux fluorescence; stronger effect = higher value; B-score at 10 µM; hit rate 1.3% among 310,000; AID 2642, 2010;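 active = compounds whose thallium flux B-score, printed positive for inhibition, exceeds three library SD while starting fluorescence stays within three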;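 note: channel opened by potassium depolarization with thallium stimulus after 20 min compound exposure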
KCNQ1 pot – potentiators or activators of KCNQ1 channel, primary screen, cell-based, thallium flux, high-throughput; Potassium voltage-gated channel subfamily KQT member 1 (Homo sapiens), P51787; CHO-K1 KCNQ1, thallium flux FluxOR fluorescence; stronger effect = higher value; B-score at 10 µM; hit rate 0.35% among 310,000;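 active = fluorescence ratio B-score, a plate-corrected score, at least three library SD, with initial intensity B-score within 5 SD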
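Schedule – 37 °C overnight plating, 90-min dark dye load, 20-min compound pretreatment · System – stable KCNQ1 CHO-K1 line · Probe or stimulus – thallium- and potassium-containing depolarizing buffer · Measured by – kinetic FluxOR fluorescence, 10 s baseline plus 110 s post-stimulus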
KCNK9 block – KCNK9 potassium channel inhibitors, primary screen, HEK293 cells, thallium flux. Potassium channel subfamily K member 9 (Homo sapiens), Q9NPC2. FluxOR thallium flux fluorescence; stronger effect = lower value. B-score at 10 µM. hit rate 1.2% among 310,000. AID 488922, 2010;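 active = ratio B-score over 3 SD below the library mean, with starting fluorescence within 5 SD of its mean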;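 note: negative B-score means less thallium flux so channel inhibition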
KCC2 mod – KCC2 cotransporter modulators, thallium flux, primary screen, cell-based, HEK293 KCC2, FluoZin-2 fluorescence, MLSMR; KCC2 cells, thallium flux FluoZin-2 fluorescence; hit rate 2.2% among 190,000; B-score of Tl+ flux slope (higher = more flux/activation; lower = inhibition) at 10 µM; Solute carrier family 12 member 5 (Homo sapiens), Q9H2X9;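 active = thallium flux slope and its plate-corrected score both differing from the plate sample mean at a set confidence after two filtering rounds, in either direction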;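 note: slope of fluorescence scaled to starting intensity during 10 to 20 s after thallium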
Target sequence (Q9H2X9 whole entry, looked up): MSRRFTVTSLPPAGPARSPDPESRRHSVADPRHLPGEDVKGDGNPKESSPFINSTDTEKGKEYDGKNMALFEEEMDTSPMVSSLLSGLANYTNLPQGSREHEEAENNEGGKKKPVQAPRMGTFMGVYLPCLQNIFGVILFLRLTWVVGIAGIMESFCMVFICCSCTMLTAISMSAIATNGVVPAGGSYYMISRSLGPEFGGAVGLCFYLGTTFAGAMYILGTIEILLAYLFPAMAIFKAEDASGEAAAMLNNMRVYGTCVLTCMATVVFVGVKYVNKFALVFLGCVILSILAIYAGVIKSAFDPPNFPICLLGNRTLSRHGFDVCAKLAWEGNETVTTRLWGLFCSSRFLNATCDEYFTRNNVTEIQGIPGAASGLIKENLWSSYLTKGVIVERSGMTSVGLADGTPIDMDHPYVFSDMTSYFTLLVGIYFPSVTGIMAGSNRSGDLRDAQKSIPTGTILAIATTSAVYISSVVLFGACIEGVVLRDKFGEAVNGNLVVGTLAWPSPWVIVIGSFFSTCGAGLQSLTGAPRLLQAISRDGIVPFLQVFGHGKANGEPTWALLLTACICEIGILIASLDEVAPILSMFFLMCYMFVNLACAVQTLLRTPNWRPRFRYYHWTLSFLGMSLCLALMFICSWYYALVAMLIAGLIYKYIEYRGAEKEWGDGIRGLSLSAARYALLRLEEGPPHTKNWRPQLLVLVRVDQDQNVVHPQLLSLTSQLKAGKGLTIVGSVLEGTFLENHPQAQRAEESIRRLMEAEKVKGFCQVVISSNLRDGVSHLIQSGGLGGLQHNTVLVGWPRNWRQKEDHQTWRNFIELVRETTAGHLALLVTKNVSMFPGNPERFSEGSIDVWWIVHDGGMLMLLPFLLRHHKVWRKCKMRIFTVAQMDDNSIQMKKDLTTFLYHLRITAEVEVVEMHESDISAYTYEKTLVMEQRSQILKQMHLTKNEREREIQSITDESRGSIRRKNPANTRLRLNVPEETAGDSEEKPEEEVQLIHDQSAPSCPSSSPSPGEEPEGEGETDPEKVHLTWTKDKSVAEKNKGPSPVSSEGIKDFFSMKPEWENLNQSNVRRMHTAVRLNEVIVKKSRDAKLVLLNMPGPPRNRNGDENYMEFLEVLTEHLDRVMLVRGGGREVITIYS
KCNK3 block – human KCNK3 channel inhibitors, primary screen, CHO cells, FluxOR thallium flux, B-score | Potassium channel subfamily K member 3 (Homo sapiens), O14649 | FluxOR fluorescence; stronger effect = lower value | B-score at 10 µM | hit rate 0.84% among 340,000 | AID 602410, 2012;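 active = B-score under library mean minus 4 SD, starting fluorescence ratio at most library mean plus 5 SD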;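 note: more negative B-score means stronger inhibition of thallium flux through KCNK3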
hERG protect – hERG rescue from dofetilide block, primary screen, cell-based, CHO-hERG, FluxOR thallium flux, dofetilide IC70; dofetilide IC70 present; activation (rescue from dofetilide block), less the hit threshold, % at 10 µM; hit rate 0.51% among 310,000;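 active = activation above the mean of controls blocked by dofetilide plus 5 SD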;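 note: thallium influx through hERG after potassium depolarization seen as dye fluorescence rise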
KCC2 secondary – KCC2 modulators in sodium-free buffer, confirmation, cell-based, HEK293 KCC2, thallium flux, secondary assay; hit rate 15% among 3,700; FluoZin2 fluorescence; stronger effect = higher value; shares compounds with KCC2 mod; normalised thallium flux (F/F0 slope) at 10 µM;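 active = thallium flux slope above the same plate's solvent-only control mean plus 3 SD; inconclusive = the two replicate wells disagree; inactive = no significant difference from solvent-only control wells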
KCC2 bumet counter – thallium flux persisting under bumetanide in KCC2 cells, confirmation, counter-screen for KCC2 modulator project, cell-based, HEK293 KCC2, FluoZin2, secondary assay 3; shares compounds with KCC2 mod; hit rate 49% among 3,700; HEK293-KCC2 + bumetanide/ouabain; stronger effect = higher value; normalized thallium flux at 10 µM;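 active = thallium entry rate above the same plate's blocked-transporter control wells by more than 3 SD; inconclusive = the two repeat wells disagree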;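 note: raw slope of fluorescence over initial fluorescence between 10 and 20 s after thallium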
KCC2 secondary2 – KCC2 modulators without ouabain present, confirmation, cell-based, HEK293 KCC2, thallium flux, FluoZin2, secondary assay 2 | hit rate 23% among 3,700 | thallium flux FluoZin2 fluorescence; actives lie on both sides; F/F0 rise rate, 10–20 s post-thallium | shares compounds with KCC2 mod | AID 1715, 2009 | normalized thallium flux at 10 µM;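 active = thallium flux slope more than 3 SD above or below the plate's solvent-only control mean, mostly below; inconclusive = the two repeat wells disagreed; inactive = no significant shift from solvent-only controls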;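 note: raw slope with 0.1% DMSO as baseline and bumetanide as block control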
HEK293 Tl flux – thallium flux modulation in parental HEK cells, confirmation, counter-screen for KCC2 modulator project, cell-based, counterscreen 1. hit rate 46% among 3,700. HEK293 parental cells, thallium flux FluoZin2, ouabain; baseline-ratio fluorescence slope, 10–20 s after thallium. AID 1716, 2009. thallium flux rate (normalised fluorescence) at 10 µM. shares compounds with KCC2 mod;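 active = thallium flux rate significantly above the same plate's solvent-only control wells, beyond their mean plus 3 SD; inconclusive = the two replicate wells gave conflicting results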
KCC2 ouabain – KCC2 inhibitors and activators, ouabain retest, confirmation, HEK-KCC2 cells; shares compounds with KCC2 mod; AID 1717, 2009; hit rate 48% among 3,700; raw Tl+ flux slope (below DMSO = inhibition, above = activation) at 10 µM; HEK293-KCC2, thallium flux FluoZin2 fluorescence; bidirectional: low = inhibitor, high = activator;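 active = thallium flux slope beyond 3 SD from same-plate DMSO control mean in most replicates, usually higher, sometimes lower; inconclusive = repeat tests gave conflicting results; inactive = no significant difference from controls in most replicates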;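 note: slope of initial-normalized fluorescence between seconds 10 and 20 after thallium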
HEK293 Tl flux2 – native HEK Tl+ uptake effects, second counter-screen – HEK cells, counterscreen 2, counter-screen for KCC2 modulator project, confirmation; hit rate 33% among 3,700; HEK293 parental, thallium flux FluoZin-2 fluorescence slope; shares compounds with KCC2 mod; thallium flux slope at 10 µM; AID 1718, 2009;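 active = thallium flux slope above the same plate's solvent-control mean plus 3 SD in both duplicate wells; inconclusive = duplicate wells that disagreed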;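 note: run without ouabain in cells lacking the KCC2 cotransporter; slope of fluorescence scaled to its starting value between 10 and 20 s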
* marks the source's active call; other numbers are inactive results; i = inactive; u = inconclusive; x = no result given. The list is not random: actives were taken first. Their share in the collection is about 4.1%.

SMILES	KCNQ1 inh	KCNQ1 pot	KCNK9 block	KCC2 mod	KCNK3 block	hERG protect	KCC2 secondary	KCC2 bumet counter	KCC2 secondary2	HEK293 Tl flux	KCC2 ouabain	HEK293 Tl flux2
COc1ccc(/C=N/NC(=S)Nc2cc(C(F)(F)F)ccc2Cl)cc1	i	i	i	0.167	i	-6.3	x	x	x	x	x	x
S=C(NCc1cccc(Cl)c1)NCc1ccco1	i	i	i	x	i	-7.0	x	x	x	x	x	x
COc1cc(C)c(NC(=O)C(=S)N2CCCC2)cc1C	i	i	i	0.0179	i	-16.1	x	x	x	x	x	x
COc1ccc2c(c1)c(N=NC(N)=S)c(O)n2CC(=O)c1ccccc1	i	i	i	x	i	-8.1	x	x	x	x	x	x
c1ccc(CSc2nnc(-c3ccco3)n2Cc2ccco2)cc1	i	i	i	x	i	-11.4	0.0056	u	0.0255*	0.00507*	0.0142*	0.00863*
CC(C)(C)NC(=O)NC(=O)CN1c2cccc3cccc(c23)S1(=O)=O	i	i	i	x	i	-1.6	x	x	x	x	x	x
CCOc1ccc2nc(N3C(=O)CNC3=S)sc2c1	i	i	i	9.96*	i	-3.1	0.014*	0.0306*	0.0312	0.0139*	0.0255*	0.0123*
Cc1c(C(=O)NCCN2CCOCC2)oc2ccc(Br)cc12	i	i	i	x	i	-13.7	x	x	x	x	x	x
CCOc1ccc(N2CC(C(=O)Nc3c(C)n(C)n(-c4ccccc4)c3=O)CC2=O)cc1 (centres undefined)	i	i	i	-4.98*	i	-10.9	0.00869	0.00696	0.0277	0.00664	0.0208	0.00886
O=C(c1cc2nc(-c3cccs3)cc(C(F)(F)F)n2n1)N1CCCc2ccccc21	i	i	i	-0.566	i	-4.2	x	x	x	x	x	x
Cc1cccc(C(=O)N2CCc3cc(-c4nc(NC(=O)Cn5nnc6ccccc6c5=O)sc4C)ccc32)c1	i	i	i	-0.546	x	-15.1	x	x	x	x	x	x
O=C(O)/C=C/c1ccccc1Oc1ccc(Cl)cc1Cl	i	i	i	-6.58*	i	1.6	0.00511	0.00596*	0.0214*	0.00682	u	0.01
Cc1cc([N+](=O)[O-])cc(/C=N/n2c(C)nc3ccccc3c2=O)c1O	i	i	i	-3.31*	i	-10.1	0.00724	u	0.0292	0.00778	u	0.0107
COc1ccc(Cl)cc1NC(=O)C/C(C)=N/NC(=O)C(=O)NCc1ccccc1	i	i	i	x	i	-6.5	x	x	x	x	x	x
O=C(OCC(=O)N1CCN(C(=O)c2ccco2)CC1)c1sc2ccccc2c1Cl	i	i	i	-3.96*	i	-2.4	0.00658	u	u	0.00835	0.0184	0.0117
Cc1c(Nc2nc(-c3ccc(Cl)cc3)cs2)c(=O)n(-c2ccccc2)n1C	i	i	i	-4.52*	i	-7.6	0.00651	0.00516	0.0241*	0.00576*	0.0135*	u
S=C(Nc1ccccc1)N1CCOCC1	i	i	i	1.54	i	-5.7	x	x	x	x	x	x
CCN(c1cccc(C)c1)S(=O)(=O)c1c(C)[nH]c(=O)[nH]c1=O	i	i	i	x	i	1.3	x	x	x	x	x	x
Cc1cc(C(=O)CSc2nc3ccccc3[nH]2)c(C)n1CC1CCCO1 (centres undefined)	i	i	i	-0.445	i	-23.6	x	x	x	x	x	x
CC(C)(C)C1CCC(=NNC(=S)Nc2cccnc2)CC1 (centres undefined)	i	i	i	6.81*	i	-0.9	0.00689	0.013*	0.0316	0.0142*	u	0.0135*
Cc1ccc(S(=O)(=O)NC2=NCN(Cc3ccccc3)CN2)cc1	i	i	i	-3.34*	i	-2.9	0.00836	0.00613	0.0325	0.00778	u	0.0111
O=C(OCCN1C(=O)c2ccccc2C1=O)c1cc(S(=O)(=O)N2CCOCC2)ccc1F	i	i	i	0.022	i	-8.9	x	x	x	x	x	x
Cc1[nH]c(=S)sc1Cc1ccc(F)cc1	i	9*	i	39.5*	i	2.4	0.00556	0.119*	0.0842*	0.0887*	0.102*	0.0672*
O=C(O)CCSc1ncnc2sc(-c3ccccc3)cc12	i	14*	i	51.2*	i	6.6*	u	0.0556*	0.0429*	0.0558*	0.055*	0.033*
O=[N+]([O-])c1ccccc1CN1CCN(S(=O)(=O)Cc2ccccc2)CC1	i	i	i	x	i	-2.8	x	x	x	x	x	x
O=C(NNC(=S)NC(=O)c1ccco1)c1ccc(F)cc1	i	i	i	59.6*	i	-8.1	0.0258*	0.0632*	u	0.0352*	0.0432*	0.0186*
COC(=O)c1ccc(Cn2c(O)c(N=NC(N)=S)c3ccccc32)o1	i	i	i	7.07*	i	-10.0	u	0.0301*	0.0345	0.0157*	0.0265	u
COc1ccc(N=Nc2ccc(O)c3ncccc23)cc1	i	i	i	32*	i	-10.0	0.0188	0.0344*	0.0319	0.02*	0.0269*	0.0189*
NC(=S)N=Nc1c(O)n(Cc2ccccc2)c2ccccc12	i	i	i	8.76*	i	-4.4	0.0074	0.00833*	0.0335	0.0107*	u	u

Screening data as filed in PubChem.
